Results on 16 compounds are retold here after ChEMBL document CHEMBL4041461, “Discovery of 6,7-dihydro-3H-pyrano[4,3-c]isoxazol-3-ones as a new class of pathogen specific anti-leptospiral agents” (Eur J Med Chem, 2017).

Common to all, as to assay type: functional
Test [1] can be described thus: Antibacterial activity against Leptospira interrogans serovar Icterohaemorrhagiae RGA after 2 hrs by micro dilution assay.
Test [2] relates to Leptospira interrogans serovar Autumnalis. The test is described as follows: Antibacterial activity against Leptospira interrogans serovar Autumnalis N2 at 125 ug/mL after 2 hrs by micro dilution assay. Summed up: (§1)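 Preliminary screen by broth microdilution against L. interrogans serovar Autumnalis strain N2, each compound at 500, 250, 125, 62.5 and 31.25 µg/mL. Growth at each concentration was scored as resistance (R) or inhibition (I), and the MIC was taken from these scores. Triplicates.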

Test [3] is described as follows: Antibacterial activity against Leptospira interrogans serovar Pomona after 2 hrs by micro dilution assay.
The nature of test [4]: Antibacterial activity against Leptospira interrogans serovar Pyrogenes Salinem after 2 hrs by micro dilution assay.
Test [5] can be described thus: Antibacterial activity against Leptospira interrogans serovar Hardjo Hardjoprajitno after 2 hrs by micro dilution assay.
Test [6] is described as follows: Antibacterial activity against Leptospira interrogans serovar Canicola Hond Utrecht IV after 2 hrs by micro dilution assay.
Test [7] deals with Leptospira interrogans serovar Autumnalis. The test is described as follows: Antibacterial activity against Leptospira interrogans serovar Autumnalis N2 at 62.5 ug/mL after 2 hrs by micro dilution assay. Summed up: as §1
Test [8] can be described thus: Antibacterial activity against Leptospira interrogans serovar Javanica Poi after 2 hrs by micro dilution assay.
Test [9] in a line: Antibacterial activity against Leptospira interrogans serovar Bataviae Swart after 2 hrs by micro dilution assay.
The nature of test [10]: Antibacterial activity against Leptospira interrogans serovar Ballum Mus 127 after 2 hrs by micro dilution assay. The note with it: Mus 127, 2 h.
Test [11] can be described thus: Antibacterial activity against Leptospira interrogans serovar Australis Ballico after 2 hrs by micro dilution assay.
For test [12], the system named is Leptospira interrogans serovar Autumnalis. The test can be described thus: Antibacterial activity against Leptospira interrogans serovar Autumnalis N2 at 500 ug/mL after 2 hrs by micro dilution assay. The method in brief:
as §1

Test [13] can be described thus: Antibacterial activity against Leptospira interrogans serovar Hebdomadis after 2 hrs by micro dilution assay.
Test [14] relates to Leptospira interrogans serovar Autumnalis. The test can be described thus: Antibacterial activity against Leptospira interrogans serovar Autumnalis N2 at 250 ug/mL after 2 hrs by micro dilution assay. Summed up: as §1
In a further test the test system is Leptospira interrogans. The test is described as follows: (§2) Antibacterial activity against Leptospira interrogans serovar Semaranga after 2 hrs by micro dilution assay.
Test [15] relates to Leptospira interrogans serovar Autumnalis. The test can be described thus: Antibacterial activity against Leptospira interrogans serovar Autumnalis N2 at 31.25 ug/mL after 2 hrs by micro dilution assay. The method in brief: as §1
A short description of test [16]: Antibacterial activity against Leptospira interrogans serovar Autumnalis N2 after 2 hrs by micro dilution assay. The note with it: N2, 2 h.
The nature of test [17]: Antibacterial activity against Leptospira interrogans serovar Grippotyphosa Moskva V after 2 hrs by micro dilution assay.
A short description of test [18]: as §2.
Test [19] has as its system Leptospira interrogans serovar Canicola. The test can be described thus: Antibacterial activity against Leptospira interrogans serovar Canicola PAI-1 infected cyclophosphamide-treated BALB/c mouse assessed as mouse survival at 5 mg/kg, ip administered once daily for 3 days. The method in brief:
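Cyclophosphamide-treated (Cy-)BALB/c mice were challenged with pathogenic Leptospira Canicola. They were dosed once daily for 3 days at 5, 10 or 20 mg/kg. Controls were untreated mice and doxycycline at 5 mg/kg once daily. Survival was recorded to the end of the study period. Kidneys were checked by 16S qPCR and by re-isolation in EMJH semi-solid medium.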

As a reminder, the MIC is the least concentration at which growth counts as inhibited.

Values after ≈ are worked out from the molar mass of the structure shown. Active and inactive are the calls of the source. The rule behind the calls is not given here.

As for `CCC1=C2C(=O)ON=C2CC(C)(C)O1`, the MIC in [1], in test [3], in test [4], in [5], in test [6] and in test [8] was 250 µg/mL (≈ 1280 µM) each time. Besides, the MIC amounted to 125 µg/mL (≈ 640 µM) in test [9]; 250 µg/mL (≈ 1280 µM) in test [10]; 250 µg/mL (≈ 1280 µM) in test [11]; 125 µg/mL (≈ 640 µM) in test [13]; 250 µg/mL (≈ 1280 µM) in test [16]; 250 µg/mL (≈ 1280 µM) in [17]. Moreover, the result in test [2], in test [7] and in [15] was inactive. Further, the outcome in test [12] and in [14] was Active. Also, the MIC result in the test on Leptospira interrogans was “inactive”.
As to `COc1ccc(C2=C3C(=O)ON=C3CC(C)(C)O2)cc1`, the MIC in test [1], in test [3], in [4], in test [5], in [6] and in test [8] was 250 µg/mL (≈ 915 µM) in each case. For the same compound, the MIC in [9] turned out to be 250 µg/mL (≈ 915 µM); in [10], 125 µg/mL (≈ 457 µM); in [11] it was 125 µg/mL (≈ 457 µM); in [13], 250 µg/mL (≈ 915 µM); in test [18] it was 500 µg/mL (≈ 1830 µM); in test [16] it was 250 µg/mL (≈ 915 µM). Besides, in test [17], the MIC was 250 µg/mL (≈ 915 µM). Besides, the outcome in test [2], in test [7] and in test [15] was inactive. The result in [12] and in test [14] was Active.
Turning to `COc1cc(OC)cc(C2=C3C(=O)ON=C3CC(C)(C)O2)c1`, the result in test [2], in test [7], in [12], in test [14] and in test [15] was inactive.
Take `CC1(C)CC2=NOC(=O)C2=C(c2ccc(Cl)cc2)O1`: the MIC in [1] was 250 µg/mL (≈ 900 µM); in test [3], 250 µg/mL (≈ 900 µM); in test [4], 250 µg/mL (≈ 900 µM); in test [5] it was 250 µg/mL (≈ 900 µM); in test [6] it was 125 µg/mL (≈ 450 µM); in test [8], 250 µg/mL (≈ 900 µM). In addition, the MIC in test [9] was found to be 250 µg/mL (≈ 900 µM); in test [10], 250 µg/mL (≈ 900 µM); in test [11], 125 µg/mL (≈ 450 µM); in test [13] it was 250 µg/mL (≈ 900 µM); in test [16], 250 µg/mL (≈ 900 µM); in [17], 250 µg/mL (≈ 900 µM). The result in [2], in test [7] and in [15] was inactive. Moreover, the outcome in [12] and in test [14] was Active. Besides, the MIC entry in the test on Leptospira interrogans is “inactive”.
For `CC1(C)CC2=NOC(=O)C2=C(c2ccccc2Cl)O1`, the result in test [2], in test [7], in test [12], in test [14] and in test [15] was inactive.
Regarding `CC1(C)CC2=NOC(=O)C2=C(c2ccccc2)O1`, the result in test [2], in test [7], in [12], in [14] and in [15] was inactive.
As for `CC1(C)CC(=O)c2c(cc3ccccc3c2O)O1`, the result in test [2], in [7], in test [14] and in test [15] was inactive. For the same compound, in test [12], the result was Active.
With `CC1=C2C(=O)ON=C2CC(C)(C)O1`, the MIC in test [1] came out at 125 µg/mL (≈ 690 µM); in test [3], 250 µg/mL (≈ 1380 µM); in test [4], 250 µg/mL (≈ 1380 µM); in test [5] it was 500 µg/mL (≈ 2760 µM); in [6], 250 µg/mL (≈ 1380 µM); in test [8], 500 µg/mL (≈ 2760 µM). The MIC in [9] came out at 250 µg/mL (≈ 1380 µM); in test [10], 500 µg/mL (≈ 2760 µM); in [11], 500 µg/mL (≈ 2760 µM); in [13], 250 µg/mL (≈ 1380 µM); in test [18], 500 µg/mL (≈ 2760 µM); in test [16], 500 µg/mL (≈ 2760 µM). It took 500 µg/mL (≈ 2760 µM) to inhibit growth in test [17] (MIC). Moreover, the outcome in test [2], in [7], in test [14] and in [15] was inactive. Moreover, in test [12], the outcome was Active.
With `CC1(C)CC(O)=C2C(=O)c3ccccc3C=C2O1`, the result in test [2], in test [7] and in test [15] was inactive. Besides, the result in test [12] and in test [14] was Active.
With `CC1(C)CC2=NOC(=O)C2=C(c2cccc3ccccc23)O1`, the MIC in [1] was found to be 250 µg/mL (≈ 852 µM); in test [3], 500 µg/mL (≈ 1700 µM); in test [4], 500 µg/mL (≈ 1700 µM); in test [5], 500 µg/mL (≈ 1700 µM); in [6] it was 250 µg/mL (≈ 852 µM); in test [8], 500 µg/mL (≈ 1700 µM). The MIC in test [9] worked out at 125 µg/mL (≈ 426 µM); in test [10], 125 µg/mL (≈ 426 µM); in [11] it was 125 µg/mL (≈ 426 µM); in [13] it was 250 µg/mL (≈ 852 µM); in [18], 500 µg/mL (≈ 1700 µM); in test [16] it was 250 µg/mL (≈ 852 µM). For the same compound, inhibition of growth in test [17] (MIC) required 250 µg/mL (≈ 852 µM). Also, the result in [2], in test [7] and in test [15] was inactive. Besides, the result in test [12] and in test [14] was Active.
Turning to `C[C@H]1c2cccc(O)c2C(=O)C2=C(O)[C@]3(O)C(=O)C(C(N)=O)=C(O)[C@@H](N(C)C)[C@@H]3[C@@H](O)[C@@H]21.O` [DOXYCYCLINE], the MIC in test [1] stood at 200 µg/mL; in test [3] it was 100 µg/mL; in [4], 200 µg/mL; in [5], 100 µg/mL; in test [6] it was 200 µg/mL; in test [8] it was 200 µg/mL. Further, the MIC in [9] stood at 100 µg/mL; in test [10] it was 100 µg/mL; in test [11] it was 200 µg/mL; in test [13], 200 µg/mL; in test [18], 100 µg/mL; in test [16], 200 µg/mL. The MIC in [17] stood at 200 µg/mL. Also, the outcome in [19], in [12] and in [14] was Active. The outcome in test [2], in test [7] and in test [15] was inactive.
As for `CC1CC(=O)c2c(cc3ccccc3c2O)O1` (centres undefined), the result in test [2], in test [7] and in [15] was inactive. The result in [12] and in test [14] was Active.
For the compound `CC1(C)CC2=NOC(=O)C2=C(c2ccco2)O1`, the result in test [2], in [7], in test [12], in test [14] and in test [15] was inactive.
Regarding `COc1cc(OC)c2c(O)c3c(cc2c1)OC(C)C(C)C3=O` (centres undefined), the result in test [2], in [7], in [12], in [14] and in [15] was inactive.
As to `COc1cc(OC)c2c(O)c3c(cc2c1)OC(C)(C)CC3=O`, the outcome in test [2], in test [7], in test [12], in test [14] and in test [15] was inactive.
Take `COc1cc(OC)c2c(O)c3c(cc2c1)OC(C)CC3=O` (centres undefined): the outcome in test [2], in test [7], in test [12], in test [14] and in test [15] was inactive.
